Where a SMILES comes first, the peptide text is derived from it. [ ]: non-standard residue; d: D form. The star is where a group is joined. AllylGly = C=CC[C@H](N)C(=O)O; Boc = CC(C)(C)OC(=O)*; NHBn = c1ccc(CN*)cc1; NHtBu = CC(C)(C)N*; ClAc = O=C(CCl)*
Tests used:
[1] = Inhibition of SARS CoV-2 main protease using DABCYL-KTSAVLQ1SGFRKM-E(EDANS)-NH2 as substrate preincubated for 30 mins followed by substrate addition and measured after 4 hrs by multimode microplate reader assay; set-up: species or system Severe acute respiratory syndrome coronavirus 2
[2] = Inhibition of SARS CoV-2 papain-like protease using Z-Arg-Leu-Arg-Gly-Gly-AMC as substrate preincubated for 30 mins followed by substrate addition and measured after 50 mins by multimode plate reader method; set-up: species or system Severe acute respiratory syndrome coronavirus 2
SARS-CoV-2 [3] = experiment: Antiviral activity against Severe acute respiratory syndrome coronavirus 2 UC-1074 infected in African green monkey Vero cells assessed as reduction in plaque formation measured after 5 days by microscopic analysis; type: functional, organism-based; conditions: Severe acute respiratory syndrome coronavirus 2, UC-1074, Vero, 120 h
SARS-CoV-2 [4] = experiment: Antiviral activity against Severe acute respiratory syndrome coronavirus 2 UC-1075 infected in African green monkey Vero cells assessed as reduction in plaque formation measured after 5 days by microscopic analysis; type: functional, organism-based; conditions: Severe acute respiratory syndrome coronavirus 2, UC-1075, Vero, 120 h
[5] = Cytotoxicity against African green monkey Vero cells assessed as effect on cell morphology by microscopic analysis; type: cell-based; conditions: chlorocebus sabaeus
How it was run: (§1)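 Vero cells were treated with a compound dilution series in DMEM 2% FCS for 5 days at 37 °C, in parallel with the antiviral assay. MCC is the lowest concentration giving a microscopically detectable change in morphology. CC50 is the concentration halving cell number in mock-infected cultures, counted by Coulter counter.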

Vero = experiment: Cytotoxicity against African green monkey Vero cells assessed as reduction in cell viability by coulter counter method; type: cell-based; conditions: chlorocebus sabaeus; how it was run: as §1
Spike glycoprotein = Spike glycoprotein (Severe acute respiratory syndrome coronavirus 2, UniProt P0DTC2); experiment: Binding affinity to CM5 sensor chip immobilized SARS-CoV-2 spike glycoprotein assessed as dissociation constant by SPR analysis
How it was run: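 Spike protein (1.25 μM in 10 mM sodium acetate, pH 4.59) was amine-coupled to about 11500 RU, with the first channel as reference. Running buffer was 10× diluted HBS-P plus 5% DMSO. Compounds at 0.75–100 μM were injected at 25 °C and 20 μL/min, with 90 s association and 600 s dissociation. Runs were in triplicate; KD came from a global 1:1 fit.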

| SMILES | IC50 [1] [µM] | IC50 [2] [µM] | EC50 (SARS-CoV-2 [3]) [µM] | EC50 (SARS-CoV-2 [4]) [µM] | MCC [5] [µM] | CC50 (Vero) [µM] | Kd (Spike glycoprotein) [µM] |
| --- | --- | --- | --- | --- | --- | --- | --- |
| CC(C)C[C@H](NCc1ccc(-c2ccccc2)cc1)C(=O)N[C@@H](Cc1c[nH]c2ccccc12)C(=O)NCc1ccccc1 | 23.6 | > 25 | > 4 | > 4 | > 20 | 34.7 | – |
| CCC(CC)COC(=O)[C@H](C)N[P@](=O)(OC[C@H]1O[C@@](C#N)(c2ccc3c(N)ncnn23)[C@H](O)[C@@H]1O)Oc1ccccc1 | – | – | 0.87 | 0.61 | > 40 | > 40 | – |
| C=CC[C@H](NC(=O)CCl)C(=O)N[C@@H](Cc1c[nH]c2ccccc12)C(=O)NCc1ccccc1 (ClAc-[AllylGly]-Trp-NHBn) | 1.72 | 0.67 | 0.32 | 1.37 | 100 | 38.7 | > 25 |
| C#CC[C@H](NCc1ccc(-c2ccccc2)cc1)C(=O)N[C@@H](Cc1c[nH]c2ccccc12)C(=O)NC(C)(C)C | > 25 | > 25 | > 4 | > 4 | 20 | 4.67 | > 25 |
| C#CC[C@H](NCCC)C(=O)N[C@@H](Cc1c[nH]c2ccccc12)C(=O)NCc1ccc(-c2ccccc2)cc1 | 22.7 | > 25 | > 20 | > 20 | > 100 | 42.4 | – |
| C#CC[C@H](NCc1ccccc1)C(=O)N[C@@H](Cc1c[nH]c2ccccc12)C(=O)NCc1ccc(-c2ccccc2)cc1 | 2.86 | > 25 | 8.94 | 10.9 | ≥ 100 | 51.5 | – |
| CC(C)(C)NC(=O)[C@H](Cc1c[nH]c2ccccc12)NC(=O)[C@@H]1CCCN1C(=O)OC(C)(C)C (Boc-Pro-Trp-NHtBu) | 5.01 | > 25 | > 100 | > 100 | > 100 | > 100 | > 25 |
| C=CC[C@H](NCc1ccccc1)C(=O)N[C@@H](Cc1c[nH]c2ccccc12)C(=O)NCc1ccc(-c2ccccc2)cc1 | > 25 | > 25 | 63.1 | > 20 | > 100 | 78.4 | > 25 |
| C#CC[C@H](NC(=O)OC(C)(C)C)C(=O)N(Cc1ccccc1)Cc1cn(C)c2ccc(C(=O)OC)cc12 | > 25 | > 25 | 4 | 20 | 100 | 8.09 | 11.4 |
| COC(=O)c1ccc2c(c1)c(CN(CCc1ccc(-c3ccccc3)cc1)Cc1ccccc1)cn2CC(C)C | > 25 | > 25 | 5.98 | 0.44 | 100 | 31.5 | 3.26 |
| CC(C)(C)NC(=O)[C@H](Cc1c[nH]c2ccccc12)NC(=O)[C@H](Cc1ccccc1)NCc1ccc(-c2ccccc2)cc1 | > 25 | > 25 | 2.19 | 2.01 | > 100 | 1.49 | 19 |
| CC(C)C[C@H](NCc1ccc(-c2ccccc2)cc1)C(=O)N[C@@H](Cc1c[nH]c2ccccc12)C(=O)NC(C)(C)C | 1.73 | > 25 | > 4 | > 4 | 20 | 10.6 | > 25 |

— ChEMBL document CHEMBL5036345, “Identification of a dual acting SARS-CoV-2 proteases inhibitor through in silico design and step-by-step biological characterization” (Eur J Med Chem, 2021)
